APP 5'UTR act = APP 5'UTR luciferase reporter activation; SH-SY5Y APP 5'UTR luciferase reporter, luminescence; zero percent = DMSO vehicle wells; activation, % at 2 µM; 1% of 190,000 active; AID 1276;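 active = activation above a set limit, based on mean plus 3 SD of controls, cut at about 140% in these data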
p97 ATPase inh = human p97 ATPase inhibition; P55072; recombinant p97 ATPase, Kinase-Glo ATP luminescence, 3 h; inhibition, % at 8 µM; 0.42% of 220,000 active; in the data active = inhibition above about 15%;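 note: 0% = DMSO vehicle and 100% = wells lacking enzyme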
MDM2 E3 inh = blocks human Mdm2 ubiquitin ligase activity | cell-based MDM2 ubiquitination luciferase reporter, 2 h; 0 = plate control, 100 = twice control, blank-subtracted | signal enhancement, % at 5 µM | 0.11% of 210,000 active | Q00987;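 active = signal enhancement of 30% or more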;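 note: luminescence tracks abundance of the self-degrading MDM2-luciferase fusion protein; higher signal means inhibition of MDM2 E3 ligase activity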
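System: stable MDM2–luciferase fusion reporter cells / Input: 2000 cells seeded into each well / Schedule: 4 h settle plus 2 h compound, 37 °C / Compound: single-point 5 µM / Buffer or medium: cells held in DMEM / Benchmarks: control and blank well means / Evaluation: percent signal gain over controls, blank-subtracted / Measured by: luciferase luminescence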
STAT1 act = STAT1 signaling activation; NIH 3T3 STAT1-luciferase reporter, IFN-gamma, luminescence; 100% = IFN-gamma alone, no compound; AID 932; activation (% of control), % at 5.5 µM; 2.6% of 200,000 active;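 active = activation above the screen-wide mean activation plus 3 SD, cut at about 130% in these data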;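 note: raw ratio to IFN-gamma control signal so 100% means no change and 0% no light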
Wee1 degr inh = human Wee1 degradation inhibition, primary screen; HeLa Luc-Wee1K328M stability, luciferase luminescence; 100% = proteasome inhibitor MG132 effect; 1.2% of 220,000 active; AID 1321; reporter increase, % at 5 µM; P30291;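 active = activation above the mean of all tested compounds plus 3 SD, set per screening run, cut at about 8.8% in these data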;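 note: cells exposed to compound for 20 h before luminescence read; 0% = DMSO alone and 100% = MG132 at 30 µM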
Target sequence (P30291 whole entry K328M): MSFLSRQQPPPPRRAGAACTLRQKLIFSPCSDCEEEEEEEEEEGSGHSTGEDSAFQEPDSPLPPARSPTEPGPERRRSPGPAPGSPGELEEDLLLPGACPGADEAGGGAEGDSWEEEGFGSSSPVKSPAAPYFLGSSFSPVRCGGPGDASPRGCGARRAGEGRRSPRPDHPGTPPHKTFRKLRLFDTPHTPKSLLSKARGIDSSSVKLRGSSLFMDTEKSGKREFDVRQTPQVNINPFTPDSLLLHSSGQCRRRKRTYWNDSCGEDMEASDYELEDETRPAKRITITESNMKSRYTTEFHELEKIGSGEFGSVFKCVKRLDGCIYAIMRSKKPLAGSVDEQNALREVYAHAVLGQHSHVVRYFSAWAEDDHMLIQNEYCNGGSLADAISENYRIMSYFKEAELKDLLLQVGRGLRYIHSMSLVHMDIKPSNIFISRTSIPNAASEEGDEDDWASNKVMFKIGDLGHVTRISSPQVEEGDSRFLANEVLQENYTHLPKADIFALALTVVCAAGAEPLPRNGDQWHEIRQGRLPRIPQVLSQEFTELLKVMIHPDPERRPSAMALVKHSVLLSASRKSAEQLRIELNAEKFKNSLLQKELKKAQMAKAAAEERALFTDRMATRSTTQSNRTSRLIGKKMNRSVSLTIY
NF-kB expr up = NF-kB expression increase, human neuronal cells; fold change at 12.5 µM; 1.6% of 190,000 active; NF-kB reporter expression; active compounds read high; AID 1239; in the data active = fold change above about 3.3
Starred values were filed as active, the others as inactive. This is a sample that favours compounds with a hit; in the whole collection about 4.6% have one here.

How did O=C(CN1C(=O)C2C3CCC(C3)C2C1=O)N1CCN(Cc2ccccc2)CC1 (stereo not drawn) do in these assays?
APP 5'UTR act: -12; p97 ATPase inh: -2; MDM2 E3 inh: -12; STAT1 act: 101; Wee1 degr inh: -3; NF-kB expr up: 1.4

Results for CC(=O)Nc1ccc2c(c1)OCO2 ?
APP 5'UTR act: -4; p97 ATPase inh: 7; MDM2 E3 inh: 5; STAT1 act: 98; Wee1 degr inh: 2; NF-kB expr up: 1

What do the screens show for `CCOc1ccc(C(=O)CSc2nnc3ccccn23)cc1`?
APP 5'UTR act: 131; p97 ATPase inh: -4; MDM2 E3 inh: -10; STAT1 act: 141*; Wee1 degr inh: 3; NF-kB expr up: 4.1*

What do the screens show for `CCc1cccc(CC)c1NC(=O)CSc1nnc(CCC(=O)O)c(=O)[nH]1`?
APP 5'UTR act: 12; p97 ATPase inh: 6; MDM2 E3 inh: 6; STAT1 act: 98; Wee1 degr inh: 9.5*; NF-kB expr up: 0.99

How did Nc1nn2cc(-c3ccccc3)nc2c2ccccc12 do in these assays?
APP 5'UTR act: 198*; p97 ATPase inh: -17; MDM2 E3 inh: -24; STAT1 act: 143*; Wee1 degr inh: 3; NF-kB expr up: 0.97

What do the screens show for `CCCCNCc1nc2ccccc2c(=O)[nH]1`?
APP 5'UTR act: 2; p97 ATPase inh: 0; MDM2 E3 inh: -12; STAT1 act: 97; Wee1 degr inh: 8.9*; NF-kB expr up: 0.99

Results for CN1/C(=C/C(=O)c2cccs2)Sc2ccccc21 ?
APP 5'UTR act: 103; p97 ATPase inh: -4; MDM2 E3 inh: -13; STAT1 act: 140*; Wee1 degr inh: 4; NF-kB expr up: 5.3*

How did NC(=O)c1cc2ccc(O)cc2oc1=NCc1ccccc1 do in these assays?
APP 5'UTR act: -21; p97 ATPase inh: 4; MDM2 E3 inh: -19; STAT1 act: 110; Wee1 degr inh: 0; NF-kB expr up: 1.3

Results for CC(C)(C)SCCNC(=O)Nc1ccccc1 ?
APP 5'UTR act: 18; p97 ATPase inh: -3; MDM2 E3 inh: -9; STAT1 act: 104; Wee1 degr inh: 1; NF-kB expr up: 1.4

How did Cc1cc(/C=C2\NC(=S)N(C)C2=O)ccc1N1CCCC1 do in these assays?
APP 5'UTR act: 125; p97 ATPase inh: 0; MDM2 E3 inh: -17; STAT1 act: 138*; Wee1 degr inh: 2; NF-kB expr up: 3

What do the screens show for `C/C(N)=C(/C#N)C(=O)CSc1nc2scc(-c3ccc(F)cc3)c2c(=O)n1C`?
APP 5'UTR act: -15; p97 ATPase inh: -8; MDM2 E3 inh: -21; STAT1 act: 101; Wee1 degr inh: -1; NF-kB expr up: 0.92

How did CC(C)N1C(=S)N(Cc2ccco2)C(=O)C1CC(=O)Nc1ccccc1 (stereo not drawn) do in these assays?
APP 5'UTR act: 6; p97 ATPase inh: 4; MDM2 E3 inh: -11; STAT1 act: 99; Wee1 degr inh: 3; NF-kB expr up: 0.77

What do the screens show for `Oc1ccc(-c2nc3ccccc3s2)cc1`?
p97 ATPase inh: -4; MDM2 E3 inh: -53; Wee1 degr inh: 1

How did O=C(/C=C/Nc1ccc(F)cc1)c1ccc(Oc2ncccn2)cc1 do in these assays?
APP 5'UTR act: 12; p97 ATPase inh: 3; MDM2 E3 inh: -6; STAT1 act: 111; Wee1 degr inh: 0; NF-kB expr up: 1.3

Results for Cc1ccc(/C=N/NC(=O)c2ccoc2C)o1 ?
APP 5'UTR act: 28; p97 ATPase inh: 0; MDM2 E3 inh: -4; STAT1 act: 132*; Wee1 degr inh: 3; NF-kB expr up: 1.7

What do the screens show for `O=C(COC(=O)c1cnccn1)Nc1ccc2c(c1)OCO2`?
APP 5'UTR act: 0; p97 ATPase inh: -3; MDM2 E3 inh: -11; STAT1 act: 94; Wee1 degr inh: 2; NF-kB expr up: 1.1

Results for Cc1cc(C)nc(Nc2nc3ccccc3o2)n1 ?
p97 ATPase inh: 9; MDM2 E3 inh: -12; Wee1 degr inh: 0

Results for COc1cccc(NC(=O)c2csc3c2CCCC3)c1 ?
APP 5'UTR act: 75; p97 ATPase inh: 2; MDM2 E3 inh: -10; STAT1 act: 145*; Wee1 degr inh: 3; NF-kB expr up: 1

What do the screens show for `CCC(=O)Nc1cccc(NC(=S)NC(=O)c2cccc(C)c2)c1`?
APP 5'UTR act: 86; p97 ATPase inh: 2; MDM2 E3 inh: -19; STAT1 act: 124; Wee1 degr inh: 2; NF-kB expr up: 2.9

How did CCOc1ccc(NS(=O)(=O)c2ccc3[nH]cc(C(=O)N(CC)CC)c(=O)c3c2)cc1 do in these assays?
APP 5'UTR act: 16; p97 ATPase inh: -2; MDM2 E3 inh: -4; STAT1 act: 98; Wee1 degr inh: 17*; NF-kB expr up: 0.98

How did O=C(O)c1ccc(NC(=O)c2cn(-c3ccccc3)nc2-c2ccccc2)cc1 do in these assays?
APP 5'UTR act: 13; p97 ATPase inh: -3; MDM2 E3 inh: -91; STAT1 act: 146*; Wee1 degr inh: 2; NF-kB expr up: 0.97

What do the screens show for `Cc1nnc(C)n1N`?
APP 5'UTR act: 26; p97 ATPase inh: 6; MDM2 E3 inh: -2; STAT1 act: 99; Wee1 degr inh: 3; NF-kB expr up: 1.2

Results for COC(=O)C(=Cc1ccc(OCc2ccc([N+](=O)[O-])cc2)c(OC)c1)C(=O)OC ?
APP 5'UTR act: 17; p97 ATPase inh: -1; MDM2 E3 inh: 10; STAT1 act: 122; Wee1 degr inh: 3; NF-kB expr up: 4.4*

What do the screens show for `C=CC(=O)NC(NC(=O)C=C)c1ccc(Br)cc1`?
APP 5'UTR act: -1; p97 ATPase inh: 0; MDM2 E3 inh: -8; STAT1 act: 97; Wee1 degr inh: 0; NF-kB expr up: 3.3*

What do the screens show for `Cc1c(C(=O)Nc2ccncc2)oc2ccccc12`?
APP 5'UTR act: 27; p97 ATPase inh: -6; MDM2 E3 inh: -5; STAT1 act: 109; Wee1 degr inh: 0; NF-kB expr up: 1

What do the screens show for `Oc1ccc(N=C/C=C/c2cccc(Br)c2)cc1-c1nc2ccccc2s1`?
APP 5'UTR act: 44; p97 ATPase inh: 5; MDM2 E3 inh: 10; STAT1 act: 144*; Wee1 degr inh: 3; NF-kB expr up: 1.3

What do the screens show for `COc1ccc(/C=N/Nc2ncccc2[N+](=O)[O-])c(OC)c1`?
APP 5'UTR act: 137*; p97 ATPase inh: -37; MDM2 E3 inh: -6; STAT1 act: 47; Wee1 degr inh: -3; NF-kB expr up: 7.9*

What do the screens show for `Cc1ccc2nc3sc(-c4nnc(-c5ccccc5[N+](=O)[O-])o4)c(N)c3cc2c1`?
APP 5'UTR act: -5; p97 ATPase inh: -1; MDM2 E3 inh: -16; STAT1 act: 89; Wee1 degr inh: 0; NF-kB expr up: 0.9

What do the screens show for `COC(=O)c1ccc(Sc2nnnn2-c2ccccc2)c([N+](=O)[O-])c1`?
APP 5'UTR act: 2; p97 ATPase inh: 5; MDM2 E3 inh: -10; STAT1 act: 93; Wee1 degr inh: 0; NF-kB expr up: 4*
